Measured values from ChEMBL document CHEMBL1123137 (J Med Chem, 1985).
Values belong to the compound of their own block, whether it stands above or below them.

Legend:
[1] = HPLC capacity factor (k'); type: ADME
[2] = Molar potency ratio was evaluated at 47 uM
[3] = Maximum increase in coronary flow (percent) of N6-modified adenosines at 27 uM
Albumin = Albumin (Bos taurus, UniProt P02769); assay: Serum albumin binding; settings: cattle
Method in brief: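 Affinity for bovine serum albumin measured by Hummel–Dreyer method adapted for HPLC. Samples of BSA (0.25–2 g/dL) with 25 μM analogue in 0.1 M NaH2PO4, pH 7.4, were applied to an Aquapore OH-100 column equilibrated with 25 μM analogue in the same buffer. Effluent absorbance was read at 254 nm. Duplicate estimates were made at each of two BSA concentrations, usually 1 and 2 g/dL.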

[4] = Molar potency ratio was evaluated at 37 uM
[5] = Molar potency ratio was evaluated at 107 uM
[6] = Molar potency ratio was evaluated at 18 uM
[7] = Molar potency ratio was evaluated at 35 uM
[8] = Molar potency ratio was evaluated at 27 uM
[9] = Molar potency ratio was evaluated at 61 uM
[10] = Molar potency ratio was evaluated at 50 uM
[11] = Molar potency ratio was evaluated at 46 uM

Chain of Albumin (P02769 whole entry): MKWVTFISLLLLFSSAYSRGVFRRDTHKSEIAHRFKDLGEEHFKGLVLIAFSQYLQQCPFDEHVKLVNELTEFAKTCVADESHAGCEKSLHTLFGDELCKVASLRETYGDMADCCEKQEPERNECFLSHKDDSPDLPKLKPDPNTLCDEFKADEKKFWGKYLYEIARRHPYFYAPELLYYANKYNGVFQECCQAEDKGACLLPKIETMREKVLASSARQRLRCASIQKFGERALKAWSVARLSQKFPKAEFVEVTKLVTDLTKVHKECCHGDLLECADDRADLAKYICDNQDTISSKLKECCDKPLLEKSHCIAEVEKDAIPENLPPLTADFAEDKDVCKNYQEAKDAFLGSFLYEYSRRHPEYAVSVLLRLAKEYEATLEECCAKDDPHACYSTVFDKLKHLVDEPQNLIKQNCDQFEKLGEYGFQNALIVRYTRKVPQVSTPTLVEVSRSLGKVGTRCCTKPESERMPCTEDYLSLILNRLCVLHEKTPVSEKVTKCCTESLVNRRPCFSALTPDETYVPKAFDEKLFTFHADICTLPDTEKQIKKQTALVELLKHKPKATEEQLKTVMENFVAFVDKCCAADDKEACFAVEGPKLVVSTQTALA

k' [1]: 4.28
MPR [2]: 12%
Structure (SMILES): CCC(C)(C)Nc1ncnc2c1ncn2C1O[C@H](CO)[C@@H](O)[C@H]1O (stereo partly drawn)

k' [1]: 4.45
max coronary flow increase [3]: 7%
Structure (SMILES): CC(C)(Nc1ncnc2c1ncn2C1O[C@H](CO)[C@@H](O)[C@H]1O)c1ccccc1 (stereo partly drawn)

k' [1]: 8.8
Amount bound (Albumin): 10.1 M/g
MPR [4]: 12%
Structure (SMILES): OC[C@H]1O[C@@H](n2cnc3c(NC4CCCCCCC4)ncnc32)[C@H](O)[C@@H]1O

k' [1]: 2.36
MPR [5]: 9%
Structure (SMILES): OC[C@H]1OC(n2cnc3c(OCCc4ccccc4)ncnc32)[C@H](O)[C@@H]1O (stereo partly drawn)

k' [1]: 12.2
MPR [6]: 0
Structure (SMILES): OC[C@H]1OC(n2cnc3c(NC4C5C[C@H]6C[C@@H](C5)C[C@@H]4C6)ncnc32)[C@H](O)[C@@H]1O (stereo partly drawn)

k' [1]: 2.44
MPR [7]: 7%
Structure (SMILES): CC(C)(C)Nc1ncnc2c1ncn2C1O[C@H](CO)[C@@H](O)[C@H]1O (stereo partly drawn)

k' [1]: 21
MPR [4]: 8%
Structure (SMILES): CC1(C)C2CCC(CNc3ncnc4c3ncn4C3O[C@H](CO)[C@@H](O)[C@H]3O)C1C2 (stereo partly drawn)

k' [1]: 19.6
MPR [8]: 0
Structure (SMILES): OC[C@H]1OC(n2cnc3c(NC45C[C@H]6C[C@@H](C4)C[C@@H](C5)C6)ncnc32)[C@H](O)[C@@H]1O (stereo partly drawn)

k' [1]: 6.11
MPR [9]: 27%
Structure (SMILES): OC[C@H]1OC(n2cnc3c(NC(c4ccccc4)c4ccccc4)ncnc32)[C@H](O)[C@@H]1O (stereo partly drawn)

k' [1]: 18.7
MPR [10]: 4%
Structure (SMILES): CC(C)(CCc1ccccc1)Nc1ncnc2c1ncn2C1O[C@H](CO)[C@@H](O)[C@H]1O (stereo partly drawn)

k' [1]: 9.29
MPR [11]: 5%
Structure (SMILES): CC1(Nc2ncnc3c2ncn3C2O[C@H](CO)[C@@H](O)[C@H]2O)CCCCC1 (stereo partly drawn)
